Laboratory results published in paper PMC4893919 (Molecular cancer therapeutics, 2016).
Where “and” joins values, the source holds several entries; their conditions need not be identical. Equal values may be shown once. Read-outs that look alike come from different tables or passages of the source.

Assays:
B16-F10 (NRAS mutation) = assay: MTT cell viability assay, B16-F10; type: cell-based; details: read-out: IC50, B16-F10 (NRAS mutation); 24 h treatment, mouse cell line
Outline: (§1)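 Cells were seeded in 96-well plates overnight, then exposed to test compound for 24 h at concentrations up to 10 μM. Growth was read by MTT as OD570. Viability was expressed relative to vehicle (0.5% DMSO) set as 100%, and IC50 was derived from this.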

[1] = test system: MeWo (No NRAS or BRAF mutation); assay: MTT cell viability assay, MeWo; type: cell-based; details: read-out: IC50, MeWo (No NRAS or BRAF mutation); 24 h treatment, human cell line
Outline: as §1

SK-MEL-2 (NRAS mutation) = assay: MTT cell viability assay, SK-MEL-2; type: cell-based; details: read-out: IC50, SK-MEL-2 (NRAS mutation); 24 h treatment, human cell line
Outline: as §1

A2058 (BRAF mutation) = assay: MTT cell viability assay, A2058; type: cell-based; details: read-out: IC50, A2058 (BRAF mutation); 24 h treatment, human cell line
Outline: as §1

A375 (BRAF mutation) = assay: MTT cell viability assay, A375; type: cell-based, human
[2] = test system: Melanocyte (Normal cells); assay: MTT cell viability assay, normal melanocytes; type: cell-based; details: read-out: IC50, Melanocyte (Normal cells); 24 h treatment, human cells
Outline: as §1

A375 cells [3] = assay: Colony formation assay, A375; type: cell-based, human; details: for inhibition of colony formation: 21 days
Outline: (§2)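 A375 or A375-R cells were grown in 24-well plates with treatment for 21 days, with drug-containing medium renewed every three days. Colonies were stained with 0.1% crystal violet in PBS. Dye was extracted with 20% acetic acid and absorbance read at 595 nm. Values are colony formation relative to control, n = 4.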

A375 cells [4] = assay: Cell cycle analysis, A375; type: cell-based, human; details: A375, 24 h
Outline: (§3)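 Cells were synchronised in medium with 1% FBS for 12 h, then given fresh 10% FBS medium with vehicle or test compound for 24 h. Adherent and floating cells were pooled, fixed overnight in ice-cold 70% ethanol at 4°C, and stained with propidium iodide/RNase A for 30 min at room temperature in the dark. Cells were then analysed by flow cytometry.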

A375 cells [5] = assay: Apoptosis detection; type: cell-based, human; details: A375, 72 h
Outline: (§4)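 Cells were seeded in 6-well plates and exposed to vehicle or test compound for 72 h. Apoptotic cells were scored by Annexin V-FITC plus propidium iodide double staining and flow cytometry.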

A375 xenografts = assay: A375 xenograft tumor model; type: in vivo, NOD/SCID mice
Outline: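 A375 cells (3×10^6) were injected subcutaneously into the flanks of 6-week-old female NOD/SCID mice. At about 50 mm³, mice were randomised, n = 8 per group. Dosing was PLX4032 20 mg/kg/day and test compound 20 mg/kg every two days. Combination arms alternated test compound (20 mg/kg every four days) with PLX4032 (20 mg/kg every two days). Volume (a×b²×0.5) was measured every three days. Tumours were dissected and weighed. TGI compared volume change with vehicle.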

[6] = test system: A375-R cells (acquired vemurafenib resistance); assay: MTT cell viability assay, A375-R; type: cell-based, human
A375-R cells [7] = assay: Colony formation assay, A375-R; type: cell-based, human; details: 21 days
Outline: as §2

A375-R cells [8] = assay: Cell cycle analysis, A375-R; type: cell-based, human
Outline: as §3

A375-R cells [9] = assay: Apoptosis detection, A375-R; type: cell-based, human
Outline: as §4

[10] = test system: A375-R xenografts (acquired vemurafenib resistance); assay: A375-R xenograft tumor model; type: in vivo, NOD/SCID mice
Outline: (§5)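 Female NOD/SCID mice, 6 weeks old, received 3×10^6 A375-R or A2058 cells subcutaneously in the flank. Treatment began at about 50 mm³ tumour volume, with 8 mice per randomised group. Doses were PLX4032 75 mg/kg/day and test compound 20 mg/kg every two days; combination arms alternated the two, each every two days. Tumour volume (a×b²×0.5) and body weight were recorded every three days. TGI used initial-to-final volume change versus vehicle.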

[11] = test system: A2058 xenografts (intrinsic vemurafenib resistance); assay: A2058 xenograft tumor model; type: in vivo, NOD/SCID mice; details: 75 mg/kg/day, 24 doses in total
Outline: as §5

metastatic melanoma = details: cited from earlier work
A375 cells [12] = assay: ROS measurement, A375; type: cell-based, human; details: A375, 5 µM, 2 h
A375-R cells [13] = assay: ROS measurement, A375-R; type: cell-based, human; details: 5 µM, 2 h
[14] = read-out: IC50, A375 (BRAF mutation), 24 h treatment, human cell line
[15] = 20 mg/kg/day, 24 doses in total
[16] = 20 mg/kg/every two days, 12 doses in total

Row | SMILES | IC50 (B16-F10 (NRAS mutation)) | IC50 [1] | IC50 (SK-MEL-2 (NRAS mutation)) | IC50 (A2058 (BRAF mutation)) | IC50 (A375 (BRAF mutation); [14]) | IC50 [2] | further results
1 | C=C1C(=O)OC2CC3=C[C@@H](C/C(C)=C/C(OC(=O)c4ccc(C)cc4)[C@H]12)OC3=O (stereo partly shown) [DETD-33] | 2.2 ± 0.29 µM | 6.7 ± 0.22 µM | 5.9 ± 0.2 µM | 4.2 ± 0.09 µM | 2.9 ± 0.26 µM | > 10 µM | –
2 | CCCS(=O)(=O)Nc1ccc(F)c(C(=O)c2c[nH]c3ncc(-c4ccc(Cl)cc4)cc23)c1F [PLX4032, vemurafenib, reference compound] | – | – | – | – | – | – | IC50 (A375 (BRAF mutation); Homo sapiens, A-375, 72 h, read-out: IC50 on A375 cells): 0.07 µM; inhibition at 0.1 µM (A375 cells [3]; Homo sapiens, A-375, 504 h, read-out: inhibition of colony formation): 55%; effect on cell-cycle distribution (A375 cells [4]): G1-phase cell-cycle arrest; apoptosis (A375 cells [5]): 10.4%; reduction of tumor mass (A375 xenografts; [15]): 71.9%; tumor growth inhibition (TGI) (A375 xenografts; [15]): 87.4%; IC50 ([6]; Homo sapiens, 72 h, read-out: IC50 on A375-R cells): 7.34 µM; fold less sensitive, A375-R compared to parental cell line ([6]; IC50 A375-R vs A375): 100 fold; effect on colony formation of A375-R cells (A375-R cells [7]): no inhibitory effect; effect on cell-cycle distribution (A375-R cells [8]): no effect; apoptosis (A375-R cells [9]): no effect; anti-tumor activity ([10]; A375-R xenograft, 75 mg/kg/day, 24 doses in total): no anti-tumor activity; anti-tumor activity [11]: no anti-tumor activity; average time to relapse after therapy (metastatic melanoma; melanoma patients): ≤ 7 months
3 | C=C1C(=O)OC2CC3=C[C@@H](C/C(C)=C/C(OC(C)=O)[C@H]12)OC3=O (stereo partly shown) [DETD-17] | > 10 µM | > 10 µM | > 10 µM | > 10 µM | > 10 µM | > 10 µM | –
4 | C=C1C(=O)OC2CC3=C[C@@H](C/C(C)=C/C(OC(=O)Cc4ccccc4)[C@H]12)OC3=O (stereo partly shown) [DETD-43] | 7.4 ± 0.48 µM | > 10 µM | 8.2 ± 0.27 µM | 8.7 ± 0.33 µM | 3.6 ± 0.25 µM | > 10 µM | –
5 | C=C1C(=O)OC2CC3=C[C@@H](C/C(C)=C/C(OC(=O)C(C)CC)[C@H]12)OC3=O (stereo partly shown) [DETD-13] | 7.1 ± 0.09 µM | > 10 µM | > 10 µM | > 10 µM | > 10 µM | > 10 µM | –
6 | C=C1C(=O)OC2CC3=C[C@@H](C/C(C)=C/C(O)[C@H]12)OC3=O (stereo partly shown) [DETD-3] | > 10 µM | > 10 µM | > 10 µM | > 10 µM | > 10 µM | > 10 µM | –
7 | CC(=O)N[C@@H](CS)C(=O)O [NAC, N-acetyl-L-cysteine, reference compound] | – | – | – | – | – | – | effect on A375 cell viability (A375 (BRAF mutation); 5 mM alone): did not affect; effect on A375-R cell viability ([6]; 5 mM alone): did not affect
8 | C=C1C(=O)OC2CC3=C[C@@H](C/C(C)=C/C(OC(=O)/C(C)=C/CC)[C@H]12)OC3=O (stereo partly shown) [DETD-5] | 4.7 ± 0.03 µM | > 10 µM | 7.8 ± 0.14 µM | 5.8 ± 0.08 µM | 4.1 ± 0.15 µM | > 10 µM | –
9 | C=C(CC)C(=O)OC1/C=C(\C)C[C@@H]2C=C(CC3OC(=O)C(=C)[C@@H]13)C(=O)O2 (stereo partly shown) [DETD-19] | 7.8 ± 0.28 µM | > 10 µM | > 10 µM | > 10 µM | > 10 µM | > 10 µM | –
10 | CN(C)/N=N/c1[nH]cnc1C(N)=O [dacarbazine] | – | – | – | – | – | – | complete response (metastatic melanoma; metastatic melanoma): less than 5%
11 | C=C(C)C(=O)O[C@H]1CC2=C[C@@H](C/C(C)=C/[C@H]3OC(=O)C(=C)[C@H]13)OC2=O [DET, deoxyelephantopin] | 6 ± 0.13 µM | > 10 µM | > 10 µM | > 10 µM | 6 µM and 5.9 µM | > 10 µM | inhibition of A375 cell viability (A375 (BRAF mutation); 2 µM, 72 h): 55%; inhibition of colony formation (A375 cells [3]; 1 µM): 38%; inhibition of colony formation (A375 cells [3]; 2.5 µM): 65%; inhibition of colony formation (A375 cells [3]; 5 µM): 91%; effect on cell-cycle distribution (A375 cells [4]): induced G2/M-phase arrest; apoptosis (A375 cells [5]): ≤ 67.8%; reduction of tumor mass (A375 xenografts; [16]): 47.5%; tumor growth inhibition (TGI) (A375 xenografts; [16]): 71.0%; inhibition of A375-R cell viability ([6]; 2 µM, 72 h): 65%; effect on colony formation of A375-R cells (A375-R cells [7]): inhibited colony formation; effect on cell-cycle distribution (A375-R cells [8]): G2/M-phase cell-cycle arrest; tumor growth inhibition (TGI) ([10]; A375-R, 20 mg/kg/every two days, 12 doses in total): 31.2%; increase of ROS level (A375 cells [12]): more than 2 fold; increase of ROS level (A375-R cells [13]): more than 2 fold
12 | C=C1C(=O)OC2CC3=C[C@@H](C/C(C)=C/C(OC(=O)/C=C/C)[C@H]12)OC3=O (stereo partly shown) [DETD-24] | > 10 µM | > 10 µM | > 10 µM | > 10 µM | > 10 µM | > 10 µM | –
13 | C=C1C(=O)OC2CC3=C[C@@H](C/C(C)=C/C(OC(=O)c4ccccc4)[C@H]12)OC3=O (stereo partly shown) [DETD-31] | 2.9 ± 0.78 µM | > 10 µM | > 10 µM | > 10 µM | 4.3 ± 0.62 µM | > 10 µM | –
